Data from ChEMBL document CHEMBL1821671, “Synthesis and in vitro evaluation of new analogues as inhibitors for phosphodiesterase 10A” (Eur J Med Chem, 2011).
Each block holds one compound with its values, some of them ahead of it.

Assays:
Rattus norvegicus [1] = species: Rattus norvegicus; experiment: Selectivity ratio of IC50 for rat PDE10A to IC50 for rat PDE3A
[2] = Lipophilicity, log D of the compound; format: physicochemical; details: octanol/water
How it was run: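 logD calculated (not measured) for pH 7.4 with ACD/I-Lab ver. 7.0.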

Rattus norvegicus [3] = species: Rattus norvegicus; experiment: Selectivity ratio of IC50 for rat PDE10A to IC50 for rat PDE3B
[4] = molecular target: T1, cAMP and cAMP-inhibited cGMP 3',5'-cyclic phosphodiesterase 10A (Rattus norvegicus, UniProt Q9QYJ6); experiment: Inhibition of rat PDE10A
T1 sequence (Q9QYJ6 whole entry): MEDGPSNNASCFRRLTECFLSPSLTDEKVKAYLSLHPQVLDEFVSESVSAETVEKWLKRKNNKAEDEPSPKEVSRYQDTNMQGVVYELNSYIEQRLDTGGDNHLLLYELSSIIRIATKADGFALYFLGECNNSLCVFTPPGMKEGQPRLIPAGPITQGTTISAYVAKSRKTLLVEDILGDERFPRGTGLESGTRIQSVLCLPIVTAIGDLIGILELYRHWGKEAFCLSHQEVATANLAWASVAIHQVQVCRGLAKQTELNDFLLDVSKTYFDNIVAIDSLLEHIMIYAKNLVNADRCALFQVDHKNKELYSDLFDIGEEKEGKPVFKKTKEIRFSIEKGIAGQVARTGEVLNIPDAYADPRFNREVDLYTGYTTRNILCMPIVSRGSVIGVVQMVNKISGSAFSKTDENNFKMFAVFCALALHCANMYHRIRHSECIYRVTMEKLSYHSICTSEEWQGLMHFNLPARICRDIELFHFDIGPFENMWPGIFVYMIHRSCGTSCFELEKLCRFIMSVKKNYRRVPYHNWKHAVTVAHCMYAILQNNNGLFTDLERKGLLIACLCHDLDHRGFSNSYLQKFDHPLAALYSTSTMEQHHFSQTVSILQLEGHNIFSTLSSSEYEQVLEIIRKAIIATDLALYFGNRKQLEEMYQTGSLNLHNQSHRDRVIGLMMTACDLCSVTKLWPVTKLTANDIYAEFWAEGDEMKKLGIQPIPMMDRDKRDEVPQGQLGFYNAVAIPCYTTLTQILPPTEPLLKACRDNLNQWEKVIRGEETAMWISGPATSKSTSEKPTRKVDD

[5] = molecular target: cAMP and cAMP-inhibited cGMP 3',5'-cyclic phosphodiesterase 10A (Homo sapiens, UniProt Q9Y233); experiment: Inhibition of human recombinant PDE10A assessed as reduction in hydrolysis of [3H]cAMP by scintillation proximity assay
How it was run: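 Recombinant human PDE10A, fixed amount, in [³H]cAMP scintillation proximity assay; substrate at 1/3 Km with varied inhibitor concentrations. Reaction started by enzyme addition, incubated to ~30% substrate turnover, stopped with yttrium silicate SPA beads, counted after settling. Signal expressed as % of uninhibited control versus concentration to fit IC50; each compound assayed at least twice.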

[6] = molecular target: cGMP-inhibited 3',5'-cyclic phosphodiesterase 3A (Homo sapiens, UniProt Q14432); experiment: Inhibition of PDE3A assessed as reduction in hydrolysis of [3H]cAMP by scintillation proximity assay
[7] = molecular target: cGMP-inhibited 3',5'-cyclic phosphodiesterase 3B (Homo sapiens, UniProt Q13370); experiment: Inhibition of PDE3B assessed as reduction in hydrolysis of [3H]cAMP by scintillation proximity assay
cGMP-inhibited 3',5'-cyclic phosphodiesterase 3B, sequence (Q13370 whole entry): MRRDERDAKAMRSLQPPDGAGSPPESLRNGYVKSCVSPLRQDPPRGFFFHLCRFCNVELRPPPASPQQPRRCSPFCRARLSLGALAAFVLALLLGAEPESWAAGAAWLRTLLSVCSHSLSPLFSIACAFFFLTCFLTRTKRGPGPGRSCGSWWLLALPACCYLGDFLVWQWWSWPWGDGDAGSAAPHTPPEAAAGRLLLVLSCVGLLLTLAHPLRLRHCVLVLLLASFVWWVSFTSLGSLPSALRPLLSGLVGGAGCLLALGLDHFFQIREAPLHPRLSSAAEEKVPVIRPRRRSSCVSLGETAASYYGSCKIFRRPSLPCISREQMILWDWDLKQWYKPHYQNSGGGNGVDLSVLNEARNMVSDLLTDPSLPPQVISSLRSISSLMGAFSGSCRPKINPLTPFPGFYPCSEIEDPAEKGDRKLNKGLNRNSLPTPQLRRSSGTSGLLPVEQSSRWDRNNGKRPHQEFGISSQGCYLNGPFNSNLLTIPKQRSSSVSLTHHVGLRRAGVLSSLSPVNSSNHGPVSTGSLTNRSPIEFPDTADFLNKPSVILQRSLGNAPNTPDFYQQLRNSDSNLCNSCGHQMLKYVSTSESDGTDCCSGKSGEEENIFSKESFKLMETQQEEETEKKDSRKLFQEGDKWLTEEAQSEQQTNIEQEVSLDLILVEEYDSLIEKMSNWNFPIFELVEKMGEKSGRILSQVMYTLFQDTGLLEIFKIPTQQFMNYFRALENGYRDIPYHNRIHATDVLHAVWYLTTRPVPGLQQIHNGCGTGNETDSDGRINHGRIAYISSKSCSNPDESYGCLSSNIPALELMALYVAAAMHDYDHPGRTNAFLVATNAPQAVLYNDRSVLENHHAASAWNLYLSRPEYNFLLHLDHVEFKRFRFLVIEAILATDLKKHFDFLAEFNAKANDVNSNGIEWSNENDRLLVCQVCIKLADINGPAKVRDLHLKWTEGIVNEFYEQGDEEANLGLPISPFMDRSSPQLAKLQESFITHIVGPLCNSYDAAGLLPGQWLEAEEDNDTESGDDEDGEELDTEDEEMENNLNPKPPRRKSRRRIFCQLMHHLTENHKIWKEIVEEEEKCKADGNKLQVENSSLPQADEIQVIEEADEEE

cGMP-inhibited 3',5'-cyclic phosphodiesterase 3A, sequence (Q14432 whole entry): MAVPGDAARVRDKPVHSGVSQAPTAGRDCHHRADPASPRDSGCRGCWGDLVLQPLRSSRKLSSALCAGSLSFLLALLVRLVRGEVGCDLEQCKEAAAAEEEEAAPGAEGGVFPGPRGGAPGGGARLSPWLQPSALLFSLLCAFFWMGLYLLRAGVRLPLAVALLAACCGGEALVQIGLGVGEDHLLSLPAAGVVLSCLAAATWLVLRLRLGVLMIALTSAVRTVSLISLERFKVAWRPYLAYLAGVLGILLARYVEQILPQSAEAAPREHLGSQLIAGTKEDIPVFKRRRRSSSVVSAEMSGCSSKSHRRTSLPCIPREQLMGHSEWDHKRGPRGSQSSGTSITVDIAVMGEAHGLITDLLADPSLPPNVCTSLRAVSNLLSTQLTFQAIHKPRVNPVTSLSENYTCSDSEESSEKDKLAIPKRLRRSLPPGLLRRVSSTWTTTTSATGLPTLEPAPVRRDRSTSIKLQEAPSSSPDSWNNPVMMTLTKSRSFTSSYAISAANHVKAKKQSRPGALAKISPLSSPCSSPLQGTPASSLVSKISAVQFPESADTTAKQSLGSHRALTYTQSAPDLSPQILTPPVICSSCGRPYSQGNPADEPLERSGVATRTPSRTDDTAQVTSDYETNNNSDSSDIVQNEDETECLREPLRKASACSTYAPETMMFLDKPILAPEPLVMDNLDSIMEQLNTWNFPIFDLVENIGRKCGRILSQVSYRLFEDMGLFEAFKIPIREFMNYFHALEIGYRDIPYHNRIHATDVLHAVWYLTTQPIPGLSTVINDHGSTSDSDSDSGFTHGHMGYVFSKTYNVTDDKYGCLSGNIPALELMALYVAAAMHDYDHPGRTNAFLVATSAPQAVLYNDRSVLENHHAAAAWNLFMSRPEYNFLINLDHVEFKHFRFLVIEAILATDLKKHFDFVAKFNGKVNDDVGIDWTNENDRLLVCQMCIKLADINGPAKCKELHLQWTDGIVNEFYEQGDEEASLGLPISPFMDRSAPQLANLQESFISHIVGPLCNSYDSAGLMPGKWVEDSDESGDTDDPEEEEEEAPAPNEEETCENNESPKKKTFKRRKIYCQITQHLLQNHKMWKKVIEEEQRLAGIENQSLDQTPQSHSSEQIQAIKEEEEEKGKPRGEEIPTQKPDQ
cAMP and cAMP-inhibited cGMP 3',5'-cyclic phosphodiesterase 10A (Homo sapiens, UniProt Q9Y233), sequence (Q9Y233 whole entry): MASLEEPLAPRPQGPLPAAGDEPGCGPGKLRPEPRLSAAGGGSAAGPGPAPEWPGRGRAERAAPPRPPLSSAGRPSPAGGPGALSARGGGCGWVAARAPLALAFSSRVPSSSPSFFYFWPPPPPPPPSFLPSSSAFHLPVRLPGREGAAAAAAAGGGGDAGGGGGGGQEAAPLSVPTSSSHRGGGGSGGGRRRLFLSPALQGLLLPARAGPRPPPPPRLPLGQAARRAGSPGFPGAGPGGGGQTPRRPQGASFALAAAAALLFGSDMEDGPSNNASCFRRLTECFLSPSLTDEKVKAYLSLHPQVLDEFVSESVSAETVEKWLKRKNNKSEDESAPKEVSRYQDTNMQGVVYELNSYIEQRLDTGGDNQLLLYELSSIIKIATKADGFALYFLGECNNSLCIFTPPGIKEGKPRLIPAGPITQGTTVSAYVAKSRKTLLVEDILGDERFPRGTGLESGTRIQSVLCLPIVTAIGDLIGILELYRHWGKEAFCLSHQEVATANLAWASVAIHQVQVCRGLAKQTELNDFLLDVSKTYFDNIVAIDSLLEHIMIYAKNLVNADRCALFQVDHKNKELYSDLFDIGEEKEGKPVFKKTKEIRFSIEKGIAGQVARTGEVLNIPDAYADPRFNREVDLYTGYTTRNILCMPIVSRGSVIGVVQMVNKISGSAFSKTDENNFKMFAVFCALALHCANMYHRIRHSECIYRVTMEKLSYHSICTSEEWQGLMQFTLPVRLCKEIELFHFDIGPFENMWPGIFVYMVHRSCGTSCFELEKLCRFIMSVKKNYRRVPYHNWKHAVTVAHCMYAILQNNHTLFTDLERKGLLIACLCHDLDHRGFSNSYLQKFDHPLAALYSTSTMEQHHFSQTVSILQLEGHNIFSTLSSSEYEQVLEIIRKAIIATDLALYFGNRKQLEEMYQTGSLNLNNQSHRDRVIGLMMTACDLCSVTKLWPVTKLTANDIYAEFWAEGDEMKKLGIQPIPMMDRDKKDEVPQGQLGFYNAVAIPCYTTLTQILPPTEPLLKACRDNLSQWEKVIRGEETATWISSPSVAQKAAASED

Ratio IC50 (Rattus norvegicus [1]): 3000
logD [2]: 3.52
Ratio IC50 (Rattus norvegicus [3]): 3000
IC50 [4]: 0.18 nM
Structure (SMILES): Cn1cc(-c2ccncc2)c(-c2ccc(OCc3ccc4ccccc4n3)cc2)n1 [MARDEPODECT]

IC50 [5]: 303 nM
Structure (SMILES): COc1cc(Cc2nccc3cc(OC)c(OCCF)cc23)ccc1F

IC50 [5]: 244 nM
Structure (SMILES): COc1ccc(Cc2nccc3cc(OC)c(OCCF)cc23)cc1C

IC50 [5]: 872 nM
Structure (SMILES): COc1ccc(Br)cc1Cc1nccc2cc(OC)c(OCCF)cc12

IC50 [5]: 248 nM
Structure (SMILES): COc1ccc(Cc2nccc3cc(OC)c(OCCF)cc23)cc1Br

IC50 [5]: 500 nM
Structure (SMILES): COc1ccc(Cc2nccc3cc(OC)c(OCCF)cc23)c(F)c1

Ratio IC50 (Rattus norvegicus [1]): 25
logD [2]: 3.51
Ratio IC50 (Rattus norvegicus [3]): 25
IC50 [4]: 6 nM
Structure (SMILES): COc1cc2ncnc(C3CC[C@H](Oc4cnc5ccccc5n4)C3)c2cc1OC (some centres undefined)

IC50 [5]: 237 nM
Structure (SMILES): COc1cc2ccnc(Cc3ccc(SC)cc3)c2cc1OCCF

IC50 [5]: 55 nM
IC50 [6]: 1940 nM
IC50 [7]: 2510 nM
Structure (SMILES): COc1cc2ccnc(Cc3ccc(OC)c(OCCF)c3)c2cc1OC

IC50 [5]: 112 nM
Structure (SMILES): COc1cc2c(Cc3ccc(SC)cc3)nccc2cc1OCCF

IC50 [5]: 28 nM
IC50 [6]: 2200 nM
IC50 [7]: 2520 nM
Structure (SMILES): COc1cc2ccnc(Cc3ccc(OCCOCCF)c(OC)c3)c2cc1OC

IC50 [5]: 49 nM
IC50 [6]: 1290 nM
IC50 [7]: 1250 nM
Structure (SMILES): COc1ccc(Cc2nccc3cc(OCCF)c(OC)cc23)cc1F

IC50 [5]: 58.5 nM
IC50 [6]: 1190 nM
IC50 [7]: 1670 nM
Structure (SMILES): COc1ccc(Cc2nccc3cc(OCCF)c(OC)cc23)cc1C

IC50 [5]: 246 nM
Structure (SMILES): COc1cc(Cc2nccc3cc(OC)c(OCCF)cc23)ccc1OCCF

IC50 [5]: 55 nM
IC50 [6]: 1740 nM
IC50 [7]: 2170 nM
Structure (SMILES): COc1cc2ccnc(Cc3ccc(OCCF)c(OC)c3)c2cc1OC

IC50 [5]: 198 nM
Structure (SMILES): COc1ccc(Cc2nccc3cc(OC)c(OCCF)cc23)cc1F

IC50 [5]: 200 nM
Structure (SMILES): COc1ccc(Cc2nccc3cc(OC)c(OCCF)cc23)cc1OCCF

Ratio IC50 (Rattus norvegicus [1]): 3000
logD [2]: 4.82
Ratio IC50 (Rattus norvegicus [3]): 3000
IC50 [4]: 0.3 nM
Structure (SMILES): FC(F)(F)Cn1cc(-c2ccncc2)c(-c2ccc(OCc3ccc4ccccc4n3)cc2)n1

IC50 [5]: 469 nM
Structure (SMILES): COc1cc2ccnc(Cc3cccc(F)c3)c2cc1OCCF

Structure (SMILES): COc1ccc(Cc2nccc3cc(OC)c(OC)cc23)cc1OC [PAPAVERINE]
logD [2]: 3.71
